Assay results as given in ChEMBL document CHEMBL2390924, “Further studies on bis-charged tetraazacyclophanes as potent inhibitors of small conductance Ca(2+)-activated K+ channels” (Eur J Med Chem, 2013).

Tests used:
[1] = target: Small conductance calcium-activated potassium channel protein 3 (Rattus norvegicus, UniProt P70605); experiment: Inhibition of KCa2.3 in Sprague-Dawley rat superior cervical ganglion neurons assessed as inhibition of afterhyperpolarization by electrophysiological assay
Small conductance calcium-activated potassium channel protein 3, sequence (P70605 whole entry): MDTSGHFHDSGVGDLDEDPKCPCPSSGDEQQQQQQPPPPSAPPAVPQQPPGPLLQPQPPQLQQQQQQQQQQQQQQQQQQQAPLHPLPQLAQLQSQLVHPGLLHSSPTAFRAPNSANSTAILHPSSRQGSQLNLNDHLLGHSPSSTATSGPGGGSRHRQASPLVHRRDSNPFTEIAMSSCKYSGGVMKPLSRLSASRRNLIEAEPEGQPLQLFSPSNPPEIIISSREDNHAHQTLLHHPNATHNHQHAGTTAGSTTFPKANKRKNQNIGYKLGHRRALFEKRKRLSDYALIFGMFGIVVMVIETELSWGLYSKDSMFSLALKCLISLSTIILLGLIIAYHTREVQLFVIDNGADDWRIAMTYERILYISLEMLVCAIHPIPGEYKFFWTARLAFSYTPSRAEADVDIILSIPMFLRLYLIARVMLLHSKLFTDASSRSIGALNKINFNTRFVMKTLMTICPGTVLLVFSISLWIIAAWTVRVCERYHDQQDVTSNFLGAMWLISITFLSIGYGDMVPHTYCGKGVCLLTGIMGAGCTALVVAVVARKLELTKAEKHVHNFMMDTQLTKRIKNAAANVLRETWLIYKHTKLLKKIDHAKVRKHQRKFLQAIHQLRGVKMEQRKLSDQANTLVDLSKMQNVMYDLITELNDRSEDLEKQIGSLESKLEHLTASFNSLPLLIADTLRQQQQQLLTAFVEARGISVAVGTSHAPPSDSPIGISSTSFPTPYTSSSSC
How it was run: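 Afterhyperpolarization (AHP) recorded from rat sympathetic ganglion neurons. The reported value is the concentration giving a 50% reduction in AHP amplitude.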

[2] = target: Small conductance calcium-activated potassium channel protein 3 (Rattus norvegicus) (UniProt P70605); experiment: Inhibition of KCa2.3 in Sprague-Dawley rat superior cervical ganglion neurons assessed as inhibition of afterhyperpolarization by electrophysiological assay relative to UCL1848
How it was run: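 AHP recorded from rat sympathetic ganglion neurons. The equi-effective molar ratio is the test-compound concentration giving 50% AHP inhibition divided by the UCL 1848 concentration giving 50% inhibition, both measured in the same experiment. Each compound was tested on 3–5 neurons.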
Target sequence in this assay (P70605 whole entry): as above

[3] = target: Small conductance calcium-activated potassium channel protein 3 (Rattus norvegicus) (UniProt P70605); experiment: Inhibition of KCa2.3 in rat superior cervical ganglion neurons
Target sequence in this assay (P70605 whole entry, looked up): as the sequence (P70605 whole entry) above

[4] = target: Small conductance calcium-activated potassium channel protein 3 (Rattus norvegicus) (UniProt P70605); experiment: Inhibition of KCa2.3 in Sprague-Dawley rat superior cervical ganglion neurons assessed as inhibition of afterhyperpolarization by electrophysiological assay relative to dequalinium
How it was run: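 AHP recorded from rat sympathetic ganglion neurons. The equi-effective molar ratio is the concentration giving 50% AHP inhibition relative to that of dequalinium, used as the comparator instead of UCL 1848.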
Target sequence in this assay (P70605 whole entry): as above

| SMILES | IC50 [1] [nM] | EMR [2] | IC50 [3] [nM] | EMR [4] |
| --- | --- | --- | --- | --- |
| c1cc2cc(c1)CNc1cc[n+](c3ccccc13)CCCCC[n+]1ccc(c3ccccc31)NC2 [listing 1 of 3 here] | 33 | – | – | – |
| c1ccc2c(c1)c1cc[n+]2CCCCC[n+]2ccc(c3ccccc32)NCC2CCC(CC2)CN1 | 114 | 54 | – | – |
| O=[N+]([O-])c1ccc2c(c1)c1cc[n+]2CCCCC[n+]2ccc(c3cc([N+](=O)[O-])ccc32)NCCCCCN1 | 4.1 | 2.1 | – | – |
| C1#CCNc2cc[n+](c3ccccc23)CCCCC[n+]2ccc(c3ccccc32)NC1 | 14 | 5.6 | – | – |
| c1ccc2c(c1)c1cc[n+]2CCCCC[n+]2ccc(c3ccccc32)NCCC2(CCN1)OCCO2 | 214 | 60 | – | – |
| FC(F)(F)c1ccc2c(c1)c1cc[n+]2Cc2cccc(c2)C[n+]2ccc(c3cc(C(F)(F)F)ccc32)NCc2ccc(cc2)CN1 | 27 | 11 | – | – |
| Nc1ccc2c(c1)c1cc[n+]2CCCCC[n+]2ccc(c3cc(N)ccc32)NCCCCCN1 | 2.3 | 1.04 | – | – |
| Nc1ccc2c(c1)c1cc[n+]2Cc2cccc(c2)C[n+]2ccc(c3cc(N)ccc32)NCc2ccc(cc2)CN1 | 3.7 | 1.7 | – | – |
| FC(F)(F)c1ccc2c(c1)c1cc[n+]2CCCCC[n+]2ccc(c3cc(C(F)(F)F)ccc32)NCCCCCN1 | 4 | 1.1 | – | – |
| C1=C\C[n+]2ccc(c3ccccc32)NCCCCCNc2cc[n+](c3ccccc23)C/1 | 42 | 19 | – | – |
| FC(F)(F)Oc1ccc2c(c1)c1cc[n+]2Cc2cccc(c2)C[n+]2ccc(c3cc(OC(F)(F)F)ccc32)NCc2ccc(cc2)CN1 | 15 | 5.9 | – | – |
| FC1(F)CNc2cc[n+](c3ccccc23)CCCCC[n+]2ccc(c3ccccc32)NCC(F)(F)C1(F)F | 33 | 13.5 | – | – |
| CC1CCNc2cc[n+](c3ccccc23)CCC(C)CC[n+]2ccc(c3ccccc32)NCC1 (configuration not stated) | 5.2 | 2.3 | – | – |
| c1ccc2c(c1)c1cc[n+]2CCCCC[n+]2ccc(c3ccccc32)NCCOCCN1 | 17 | 5 | – | – |
| OC1CCNc2cc[n+](c3ccccc23)CCCCC[n+]2ccc(c3ccccc32)NCC1 | 3.2 | 0.91 | – | – |
| Cc1ccc2c(c1)c1cc[n+]2Cc2cccc(c2)C[n+]2ccc(c3cc(C)ccc32)NCc2ccc(cc2)CN1 | 19 | 7.6 | – | – |
| Clc1ccc2c3cc[n+](c2c1)Cc1cccc(c1)C[n+]1ccc(c2ccc(Cl)cc21)NCc1ccc(cc1)CN3 | 19 | 7.3 | – | – |
| c1ccc2c(c1)c1cc[n+]2CCSCC[n+]2ccc(c3ccccc32)NCCCCCN1 | 4.1 | 1.2 | – | – |
| Oc1c2cc(I)cc1CNc1cc[n+](c3ccccc13)CCCCC[n+]1ccc(c3ccccc31)NC2 | 348 | 136 | – | – |
| CC1CCNc2cc[n+](c3ccccc23)CCCCC[n+]2ccc(c3ccccc32)NCC1 | 5.9 | 2.6 | – | – |

| SMILES | IC50 [1] [nM] | EMR [2] | IC50 [3] [nM] | EMR [4] |
| --- | --- | --- | --- | --- |
| Oc1c2cccc1CNc1cc[n+](c3ccccc13)CCCCC[n+]1ccc(c3ccccc31)NC2 | 394 | 153 | – | – |
| c1cc2cc(c1)CNc1cc[n+](c3ccccc13)CCCCC[n+]1ccc(c3ccccc31)NC2 [listing 2 of 3 here] | – | 12 | – | – |
| Oc1ccc2c(c1)c1cc[n+]2CCCCC[n+]2ccc(c3cc(O)ccc32)NCCCCCN1 | 3.9 | 1.8 | – | – |
| c1cc2cc(c1)C[n+]1ccc(c3ccccc31)NCc1ccc(cc1)CNc1cc[n+](c3ccccc13)C2 | 4.1 | 1.44 | – | – |
| Cc1ccc2c(c1)c1cc[n+]2CCCCC[n+]2ccc(c3cc(C)ccc32)NCCCCCN1 | 3.8 | 2 | – | – |
| Clc1cc(Cl)c2c3cc[n+](c2c1)Cc1cccc(c1)C[n+]1ccc(c2c(Cl)cc(Cl)cc21)NCc1ccc(cc1)CN3 | 24 | 10 | – | – |
| C1=C\CNc2cc[n+](c3ccccc23)CCCCC[n+]2ccc(c3ccccc32)NC/1 | 13 | 6.1 | – | – |
| Fc1ccc2c(c1)c1cc[n+]2Cc2cccc(c2)C[n+]2ccc(c3cc(F)ccc32)NCc2ccc(cc2)CN1 | 17 | 6.9 | – | – |
| c1ccc2c(c1)c1cc[n+]2Cc2ccc(cc2)C[n+]2ccc(c3ccccc32)NCCCCCN1 | 4.4 | 1.8 | – | – |
| FC(F)(F)c1ccc2c3cc[n+](c2c1)CCCCC[n+]1ccc(c2ccc(C(F)(F)F)cc21)NCCCCCN3 | 8.1 | 1.6 | – | – |
| c1ccc(CN2CCCCCN(Cc3ccccc3)c3cc[n+](c4ccccc34)CCCCC[n+]3ccc2c2ccccc23)cc1 | 123 | 25 | – | – |
| c1cc2cc(c1)C[n+]1ccc(c3ccccc31)NCC1CCC(CC1)CNc1cc[n+](c3ccccc13)C2 | 1.7 | 0.81 | – | – |
| COc1ccc2c3cc[n+](c2c1)Cc1cccc(c1)C[n+]1ccc(c2ccc(OC)cc21)NCc1ccc(cc1)CN3 | 9.8 | 4.1 | – | – |
| Clc1ccc2c(c1)c1cc[n+]2CCCCC[n+]2ccc(c3cc(Cl)ccc32)NCCCCCN1 | 3 | 1.1 | – | – |
| c1ccc2c(c1)c1cc[n+]2CCOCC[n+]2ccc(c3ccccc32)NCCCCCN1 | 4.8 | 1.4 | – | – |
| COc1c2cccc1CNc1cc[n+](c3ccccc13)CCCCC[n+]1ccc(c3ccccc31)NC2 | 97 | 38 | – | – |
| Clc1cc(Cl)c2c3cc[n+](c2c1)CCCCC[n+]1ccc(c2c(Cl)cc(Cl)cc21)NCCCCCN3 | 21 | 8.6 | – | – |
| COc1ccc2c(c1)c1cc[n+]2CCCCC[n+]2ccc(c3cc(OC)ccc32)NCCCCCN1 | 6.8 | 3.1 | – | – |
| c1cc2cc(c1)CNc1cc[n+](c3ccccc13)CCCCC[n+]1ccc(c3ccccc31)NC2 [listing 3 of 3 here] | – | – | 31 | – |
| O=[N+]([O-])c1ccc2c(c1)c1cc[n+]2Cc2cccc(c2)C[n+]2ccc(c3cc([N+](=O)[O-])ccc32)NCc2ccc(cc2)CN1 | 5.1 | 2.6 | – | – |

| SMILES | IC50 [1] [nM] | EMR [2] | IC50 [3] [nM] | EMR [4] |
| --- | --- | --- | --- | --- |
| c1ccc2c(c1)c1cc[n+]2CCOCC[n+]2ccc(c3ccccc32)NCCSCCN1 | 58 | 17 | – | – |
| COc1ccc2c3cc[n+](c2c1)CCCCC[n+]1ccc(c2ccc(OC)cc21)NCCCCCN3 | 3 | 1.1 | – | – |
| c1ccc2c(c1)c1cc[n+]2CCSCC[n+]2ccc(c3ccccc32)NCCSCCN1 | 42 | 12 | – | – |
| c1ccc2c(c1)c1cc[n+]2CCC2(CC[n+]3ccc(c4ccccc43)NCCC3(CCN1)OCCO3)OCCO2 | 300 | 83 | – | – |
| c1ccc2c(c1)c1cc[n+]2CCCCC[n+]2ccc(c3ccccc32)NCCSCCN1 | 18 | 5.3 | – | – |
| Clc1ccc2c3cc[n+](c2c1)CCCCC[n+]1ccc(c2ccc(Cl)cc21)NCCCCCN3 | 2.6 | 0.53 | – | – |
| c1ccc2c(c1)c1cc[n+]2CCOCC[n+]2ccc(c3ccccc32)NCCOCCN1 | 17 | 5.1 | – | – |
| CC1CC[n+]2ccc(c3ccccc32)NCCCCCNc2cc[n+](c3ccccc23)CC1 | 3.8 | 1.7 | – | – |
| Clc1ccc2c(c1)c1cc[n+]2Cc2cccc(c2)C[n+]2ccc(c3cc(Cl)ccc32)NCc2ccc(cc2)CN1 | 21 | 8 | – | – |
| O=C1CCNc2cc[n+](c3ccccc23)CCCCC[n+]2ccc(c3ccccc32)NCC1 | 12 | 3.6 | – | – |
| c1ccc2c(c1)c1cc[n+]2CCSCC[n+]2ccc(c3ccccc32)NCCOCCN1 | 37 | 11 | – | – |
| FC(F)(F)c1ccc2c3cc[n+](c2c1)Cc1cccc(c1)C[n+]1ccc(c2ccc(C(F)(F)F)cc21)NCc1ccc(cc1)CN3 | 76 | 31 | – | – |
| c1ccc2c(c1)c1cc[n+]2CCCCC[n+]2ccc(c3ccccc32)NCCCCCN1 | 2.7 | – | – | – |
| Fc1ccc2c(c1)c1cc[n+]2CCCCC[n+]2ccc(c3cc(F)ccc32)NCCCCCN1 | 4.1 | 2.1 | – | – |
| c1ccc2c(c1)c1cc[n+]2CCCCC[n+]2ccc(c3ccccc32)NCc2ccc(cc2)CN1 | – | – | 60 | – |
| COc1ccc2c(c1)c1cc[n+]2Cc2cccc(c2)C[n+]2ccc(c3cc(OC)ccc32)NCc2ccc(cc2)CN1 | 15 | 7.4 | – | – |
| CN1CCCCCN(C)c2cc[n+](c3ccccc23)CCCCC[n+]2ccc1c1ccccc12 | 124 | 47 | – | 0.14 |
| c1ccc2c(c1)c1cc[n+]2CCCCC[n+]2ccc(c3ccccc32)SCCCCCS1 | 124 | 25 | – | – |
